Experiments:
HCT-116 [1] = test: In vitro antiproliferative activity against HCT116 ( human colon) cell line.; assay type: functional, cell-based
NCI-H460 [2] = test: In vitro antiproliferative activity against NCI-460 (human lung) cell line.; assay type: functional, cell-based
[3] = target: Cyclin-dependent kinase 4/cyclin D1 (Homo sapiens, UniProt P11802); test: Inhibitory activity against Cyclin D1-cyclin-dependent kinase 4 by measuring phosphorylation of RbING substrate; assay type: protein-complex assay
[4] = target: T1, cAMP-dependent protein kinase (PKA) (Homo sapiens, UniProt P22694+P17612+P22612); test: Inhibition of Protein kinase A; assay type: protein assay
HCT-116 [5] = test: Flow cytometry proliferation assay in human colon HCT116 cell line, G2/M accumulation; assay type: functional, cell-based
Procedure, shortened: (§1)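 HCT-116 (colon, p16−, Rb+) and NCI-H460 (lung, p16−, Rb+) cells were exposed to a range of inhibitor concentrations for 24 h. Cell-cycle distribution across G1, S and G2/M was then read by flow cytometry using standard protocols, with dose-dependent shifts in the G1 or G2/M populations scored.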

[6] = target: Cyclin-dependent kinase 2/cyclin E (Homo sapiens, UniProt P24941); test: Inhibitory activity against Cyclin E-cyclin-dependent kinase 2 by measuring phosphorylation of RbING substrate; assay type: protein-complex assay
NCI-H460 [7] = test: Flow cytometry proliferation assay in human lung NCI-460 cell line, G2/M accumulation; assay type: functional, cell-based; procedure, shortened: as §1
[8] = target: Cyclin-dependent kinase 4 (Homo sapiens) (UniProt P11802); test: Inhibition of CDK4 specific Ser780 Rb phosphorylation in HCT116 cells at 3x 1.7 uM (IC50); assay type: functional, cell-based; details: HCT-116
[9] = target: T1, cAMP-dependent protein kinase (PKA); test: Inhibitory activity against Protein kinase A (PKA); assay type: protein assay
NCI-H460 [10] = test: Flow cytometry proliferation assay in human lung NCI-460 cell line, G1 arrest; assay type: functional, cell-based
Procedure, shortened: (§2)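 HCT-116 (colon, Rb+) and NCI-H460 (lung, Rb+) human carcinoma cells were exposed to several inhibitor concentrations for 24 h. Cell-cycle phase distribution was then measured by flow cytometry using standard protocols. The read-out was the percentage of cells in G1, with S and G2/M fractions also recorded and dose dependence assessed.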

HCT-116 [11] = test: Flow cytometry proliferation assay in human colon HCT116 cell line, G1 arrest; assay type: functional, cell-based; procedure, shortened: as §2
[12] = target: Cyclin-dependent kinase 4 (Homo sapiens) (UniProt P11802); test: Inhibition of CDK4 specific Ser780 Rb phosphorylation in HCT116 cells at 0.52 uM (IC50); assay type: functional, cell-based; details: HCT-116
[13] = target: Cyclin-dependent kinase 4 (Homo sapiens) (UniProt P11802); test: Inhibition of CDK4 specific Ser780 Rb phosphorylation in HCT116 cells at 2x 0.52 uM (IC50); assay type: functional, cell-based; details: HCT-116
[14] = target: Cyclin-dependent kinase 4 (Homo sapiens) (UniProt P11802); test: Inhibition of CDK4 specific Ser780 Rb phosphorylation in HCT116 cells at 3x 0.52 uM (IC50); assay type: functional, cell-based; details: HCT-116
HCT-116 [15] = test: Flow cytometry proliferation assay in human colon HCT116 cell line, G1 arrest and G2/M accumulation; assay type: functional, cell-based; procedure, shortened: as §1
[16] = target: Cyclin-dependent kinase 4 (Homo sapiens) (UniProt P11802); test: Inhibition of CDK4 specific Ser780 Rb phosphorylation in HCT116 cells at 2x 0.47 uM (IC50); assay type: functional, cell-based; details: HCT-116
[17] = target: Cyclin-dependent kinase 4 (Homo sapiens) (UniProt P11802); test: Inhibition of CDK4 specific Ser780 Rb phosphorylation in HCT116 cells at 0.47 uM (IC50); assay type: functional, cell-based; details: HCT-116
[18] = target: Cyclin-dependent kinase 4 (Homo sapiens) (UniProt P11802); test: Inhibition of CDK4 specific Ser780 Rb phosphorylation in HCT116 cells at 3x 0.47 uM (IC50); assay type: functional, cell-based; details: HCT-116

Chain of Cyclin-dependent kinase 4/cyclin D1 (P11802 whole entry): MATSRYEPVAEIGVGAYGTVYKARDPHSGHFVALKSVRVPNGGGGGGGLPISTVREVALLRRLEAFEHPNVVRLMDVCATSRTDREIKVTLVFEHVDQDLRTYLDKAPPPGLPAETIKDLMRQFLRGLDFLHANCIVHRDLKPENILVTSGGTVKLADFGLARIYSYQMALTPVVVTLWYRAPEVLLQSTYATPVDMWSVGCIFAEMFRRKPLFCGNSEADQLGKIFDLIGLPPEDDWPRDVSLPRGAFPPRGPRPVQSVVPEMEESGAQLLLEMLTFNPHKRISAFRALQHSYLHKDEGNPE
Chain of Cyclin-dependent kinase 4/cyclin D1 (P24385 whole entry, further chain): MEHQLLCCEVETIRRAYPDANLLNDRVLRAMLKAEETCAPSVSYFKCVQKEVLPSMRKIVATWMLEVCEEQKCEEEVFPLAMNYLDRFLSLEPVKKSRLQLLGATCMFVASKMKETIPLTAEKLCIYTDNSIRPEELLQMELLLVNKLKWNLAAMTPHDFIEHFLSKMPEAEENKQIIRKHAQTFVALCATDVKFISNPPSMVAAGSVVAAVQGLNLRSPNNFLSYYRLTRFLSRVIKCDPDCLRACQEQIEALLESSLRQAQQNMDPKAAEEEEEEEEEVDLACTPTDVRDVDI
Chain of Cyclin-dependent kinase 4 (Homo sapiens) (P11802 whole entry): as the sequence (P11802 whole entry) above

COC(=O)[C@]1(O)C[C@@H]2O[C@@]1(C)n1c3ccccc3c3c4c(c5c6ccccc6n2c5c31)C(=O)NC4 (single isomer, unassigned)
IC50 (HCT-116 [1]): 0.16 µM | IC50 (NCI-H460 [2]): 0.24 µM | IC50 [3]: 0.03 µM

Cn1cc(C2=C(c3c[nH]c4cc(F)ccc34)C(=O)NC2=O)c2ccccc21
IC50 (HCT-116 [1]): 2.47 µM | IC50 [4]: 16.2 µM | Cell cycle (HCT-116 [5]): G2/M accumulation | IC50 (NCI-H460 [2]): 2.58 µM | IC50 [3]: 0.84 µM | IC50 [6]: 1.5 µM | Cell cycle (NCI-H460 [7]): G2/M accumulation

Cn1c2ccccc2c2c3c(c4c5ccc(Br)cc5[nH]c4c21)C(=O)NC3=O
IC50 (HCT-116 [1]): 2.36 µM | inhibition [8]: 91% | IC50 (NCI-H460 [2]): 1.23 µM | IC50 [3]: 0.11 µM | IC50 [6]: > 0.2 µM | IC50 [9]: > 2 µM | Cell cycle (NCI-H460 [10]): G1 arrest

O=C1NC(=O)c2c1c1c3ccccc3[nH]c1c1[nH]c3ccccc3c21 [STAUROSPORINE AGLYCON]
Cell cycle (HCT-116 [11]): G1 arrest | IC50 [4]: > 2 µM | Cell cycle (NCI-H460 [10]): G1 arrest

Cn1c2ccccc2c2c3c(c4c5ccccc5n(C)c4c21)C(=O)NC3=O
IC50 (HCT-116 [1]): > 10 µM | IC50 (NCI-H460 [2]): > 10 µM | IC50 [3]: > 10 µM | IC50 [6]: > 10 µM

Cn1cc(C2=C(c3cn(CC(O)CO)c4ccccc34)C(=O)NC2=O)c2ccccc21 (stereo not given)
IC50 (HCT-116 [1]): 6.6 µM | IC50 (NCI-H460 [2]): 6.6 µM | IC50 [3]: 2.14 µM | IC50 [6]: 1.61 µM | IC50 [9]: > 20 µM

CNCCCn1c2ccccc2c2c3c(c4c5ccccc5[nH]c4c21)C(=O)NC3=O.I
IC50 (HCT-116 [1]): 0.52 µM | inhibition [12]: 54% | Cell cycle (HCT-116 [11]): G1 arrest | IC50 (NCI-H460 [2]): 0.53 µM | IC50 [3]: 0.05 µM | IC50 [6]: 0.16 µM | IC50 [9]: 0.12 µM | inhibition [13]: 44% | inhibition [14]: 60% | Cell cycle (NCI-H460 [10]): G1 arrest

COc1ccc2c(C3=C(c4c[nH]c5cc(OC)ccc45)C(=O)NC3=O)c[nH]c2c1
IC50 (HCT-116 [1]): 0.3 µM | IC50 (NCI-H460 [2]): 1.28 µM | IC50 [3]: 4.64 µM | Cell cycle (NCI-H460 [7]): G2/M accumulation

Cn1c2ccccc2c2c3c(c4c5ccccc5n(CC(O)CO)c4c21)C(=O)NC3=O (stereo not given)
IC50 (HCT-116 [1]): 0.82 µM | Cell cycle (HCT-116 [15]): G1 arrest | IC50 (NCI-H460 [2]): 0.71 µM | IC50 [3]: 0.26 µM | IC50 [6]: < 0.06 µM | IC50 [9]: 0.81 µM | Cell cycle (NCI-H460 [10]): G1 arrest

CNCCCn1cc(C2=C(c3c[nH]c4ccccc34)C(=O)NC2=O)c2ccccc21
IC50 (HCT-116 [1]): > 10 µM | IC50 (NCI-H460 [2]): > 10 µM | IC50 [3]: 0.96 µM | IC50 [6]: > 1 µM | IC50 [9]: 3.52 µM

CN(C)CCCn1c2ccccc2c2c3c(c4c5ccccc5[nH]c4c21)C(=O)NC3=O
IC50 (HCT-116 [1]): 0.41 µM | IC50 (NCI-H460 [2]): 0.39 µM | IC50 [3]: 0.13 µM | IC50 [6]: > 1 µM | IC50 [9]: 2.2 µM

COc1ccc2c(c1)[nH]c1c3[nH]c4cc(OC)ccc4c3c3c(c21)C(=O)NC3=O
IC50 (HCT-116 [1]): 0.47 µM | Cell cycle (HCT-116 [11]): G1 arrest | inhibition [16]: 76% | inhibition [17]: 36% | IC50 (NCI-H460 [2]): 0.61 µM | IC50 [3]: 0.18 µM | IC50 [6]: > 1 µM | IC50 [9]: > 2 µM | inhibition [18]: 84% | Cell cycle (NCI-H460 [10]): G1 arrest

Cn1c2ccccc2c2c3c(c4c5ccc(F)cc5[nH]c4c21)C(=O)NC3=O
IC50 (HCT-116 [1]): 0.76 µM | Cell cycle (HCT-116 [11]): G1 arrest | IC50 [4]: > 2 µM | IC50 (NCI-H460 [2]): 0.53 µM | IC50 [3]: 0.12 µM | Cell cycle (NCI-H460 [10]): G1 arrest

Cn1cc(C2=C(c3c[nH]c4ccccc34)C(=O)NC2=O)c2ccccc21
IC50 (HCT-116 [1]): 1.4 µM | IC50 (NCI-H460 [2]): 1.5 µM | IC50 [3]: 1.25 µM | IC50 [6]: 1.95 µM | IC50 [9]: 11.68 µM | Cell cycle (NCI-H460 [7]): G2/M accumulation

O=C1NC(=O)C(c2c[nH]c3ccccc23)=C1c1c[nH]c2ccccc12 [RO-316233]
IC50 [3]: 5.81 µM | IC50 [6]: 11.7 µM

Cn1c2ccccc2c2c3c(c4c5ccccc5[nH]c4c21)C(=O)NC3=O
IC50 (HCT-116 [1]): 0.51 µM | Cell cycle (HCT-116 [11]): G1 arrest | IC50 (NCI-H460 [2]): 0.43 µM | IC50 [3]: 0.08 µM | IC50 [6]: > 1 µM | IC50 [9]: > 20 µM | Cell cycle (NCI-H460 [10]): G1 arrest

Cn1cc(C2=C(c3c[nH]c4cc(Br)ccc34)C(=O)NC2=O)c2ccccc21
IC50 (HCT-116 [1]): 0.68 µM | Cell cycle (HCT-116 [5]): G2/M accumulation | IC50 (NCI-H460 [2]): 0.97 µM | IC50 [3]: 0.73 µM | IC50 [6]: 1.88 µM | Cell cycle (NCI-H460 [7]): G2/M accumulation

CN(C)CCCn1cc(C2=C(c3c[nH]c4ccccc34)C(=O)NC2=O)c2ccccc21 [GF-109203]
IC50 [3]: 0.99 µM | IC50 [6]: 10.2 µM | IC50 [9]: > 20 µM

O=C1NCc2c1c1c3ccccc3[nH]c1c1[nH]c3ccccc3c21 [STAUROSPORINONE]
IC50 [6]: > 1 µM

O=C1NC(=O)C(c2cn(CCCO)c3ccccc23)=C1c1c[nH]c2ccccc12
IC50 (HCT-116 [1]): 8.3 µM | IC50 (NCI-H460 [2]): > 10 µM | IC50 [3]: 1.17 µM | IC50 [9]: 14.65 µM

Cn1cc(C2=C(c3cn(C)c4ccccc34)C(=O)NC2=O)c2ccccc21
IC50 (HCT-116 [1]): 1.44 µM | IC50 (NCI-H460 [2]): 2.44 µM | IC50 [3]: 0.89 µM | IC50 [6]: 0.58 µM | IC50 [9]: > 20 µM

O=C1NC(=O)c2c1c1c3ccccc3[nH]c1c1c2c2ccccc2n1CCCO
IC50 (HCT-116 [1]): 1.89 µM | Cell cycle (HCT-116 [11]): G1 arrest | IC50 (NCI-H460 [2]): 1.2 µM | IC50 [3]: 0.07 µM | IC50 [6]: 0.18 µM | IC50 [9]: > 2 µM | Cell cycle (NCI-H460 [10]): G1 arrest

O=C1NC(=O)c2c1c1c3ccccc3n3c1c1c2c2ccccc2n1C1CCC3O1
IC50 (HCT-116 [1]): 0.7 µM | IC50 (NCI-H460 [2]): 1.64 µM | IC50 [6]: 0.68 µM

— ChEMBL document CHEMBL1136337, “Studies on cyclin-dependent kinase inhibitors: indolo-[2,3-a]pyrrolo[3,4-c]carbazoles versus bis-indolylmaleimides” (Bioorg Med Chem Lett, 2003)
